Measured values from ChEMBL document CHEMBL2311397, “Design and synthesis of cyclopropylamide analogues of combretastatin-A4 as novel microtubule-stabilizing agents” (J Med Chem, 2013).

Legend:
Assay type in all cases: functional, cell-based
SW480 = test: Cytotoxicity against human SW480 cells after 48 hrs by MTT assay
In short: (§1)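 Log-phase cells (40000–50000 cells/mL) grown in DMEM with 10% fetal calf serum (5% CO2, 37 °C) and exposed 48 h to five concentrations, 3–5 replicates. Read-out was MTT with absorbance at 570 nm; IC50 reported as mean ± SD of three independent experiments. Resistant A549 and HeLa sublines were made by stepwise paclitaxel selection; resistance index = IC50(resistant)/IC50(sensitive).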

HeLa = test: Cytotoxicity against human HeLa cells after 48 hrs by MTT assay; in short: as §1
A549 = test: Cytotoxicity against human A549 cells after 48 hrs by MTT assay; in short: as §1
[1] = Cytotoxicity against human QGY cells after 48 hrs by MTT assay; in short: as §1
K562 = test: Cytotoxicity against human K562 cells after 48 hrs by MTT assay; in short: as §1

SMILES | IC50 (SW480; Homo sapiens, SW480, 48 h) [µM] | IC50 (HeLa; hela) [µM] | IC50 (A549; Homo sapiens, A549, 48 h) [µM] | IC50 ([1]; qgy) [µM] | IC50 (K562; Homo sapiens, K562, 48 h) [µM] | IC50 (SW480; sw480) [µM] | IC50 (A549; a549) [µM] | IC50 (K562; k562) [µM] | IC50 (HeLa; Homo sapiens, HeLa, 48 h) [µM] | IC50 ([1]; Homo sapiens, QGY, 48 h) [µM]
CCOC(=O)C1(C(=O)Nc2cccc(Cl)c2)CC1c1cc(OC)c(OC)c(OC)c1 (stereo in doubt; cis) | 37.4 | 35.1 | 25.6 | 46.3 | 52.1 |  |  |  |  | 
CCOC(=O)C1(C(=O)NCc2ccc(F)cc2)CC1c1cc(OC)c(OC)c(OC)c1 (trans isomer) |  | 27.8 |  | > 100 |  | 28.4 | 34.1 | 43.1 |  | 
CCOC(=O)[C@@]1(C(=O)NCc2ccc(C)cc2)C[C@H]1c1cc(OC)c(OC)c(OC)c1 | > 100 |  | 17.1 |  | > 100 |  |  |  | 19.7 | 26.4
CCOC(=O)[C@@]1(C(=O)Nc2ccccc2)C[C@@H]1c1cc(OC)c(OC)c(OC)c1 | > 100 |  | > 100 |  | > 100 |  |  |  | > 100 | > 100
CCOC(=O)C1(C(=O)NCc2ccccc2)CC1c1cc(OC)c(OC)c(OC)c1 (trans isomer) |  | 76.3 |  |  |  | > 100 | > 100 |  |  | 
CCOC(=O)C1(C(=O)Nc2ccccc2)CC1c1cc(OC)c(OC)c(OC)c1 (cis isomer) |  |  | 31.5 |  | > 100 | 49 |  |  | > 100 | 59.3
CCOC(=O)C1(C(=O)NCCc2cccc(F)c2)CC1c1cc(OC)c(OC)c(OC)c1 (trans isomer) |  | 58.2 |  | > 100 |  | 79.3 | 64.3 | > 100 |  | 
COc1cc([C@@H]2C[C@]2(CO)C(=O)NCc2ccc(C)cc2)cc(OC)c1OC | 26.8 |  | 10.5 |  | > 100 |  |  |  | 17.4 | 25.1
COc1cc([C@H]2C[C@@]2(CO)C(=O)NCc2ccc(C)cc2)cc(OC)c1OC | > 100 |  | 63.8 |  | > 100 |  |  |  | > 100 | > 100
CCOC(=O)[C@]1(C(=O)Nc2ccccc2)C[C@H]1c1cc(OC)c(OC)c(OC)c1 | > 100 |  | 37.3 |  | > 100 |  |  |  | > 100 | > 100
CCOC(=O)C1(C(=O)Nc2ccccc2[N+](=O)[O-])CC1c1cc(OC)c(OC)c(OC)c1 (stereo in doubt) | 34.1 |  | 24.5 |  | 56.3 |  |  |  | 40.2 | 54.1
CCOC(=O)C1(C(=O)Nc2ccccc2Cl)CC1c1cc(OC)c(OC)c(OC)c1 (stereo in doubt; trans) |  | 76.4 |  | 48.8 |  | 66.7 | 18.5 | 14.2 |  | 
CCOC(=O)C1(C(=O)NCCc2ccccc2F)CC1c1cc(OC)c(OC)c(OC)c1 (cis isomer) |  |  | 27.3 |  | > 100 | 86.3 |  |  | 58.2 | 34.1
CCOC(=O)[C@@]1(C(=O)Nc2ccccc2)C[C@H]1c1cc(OC)c(OC)c(OC)c1 | > 100 |  | 65.9 |  | > 100 |  |  |  | > 100 | 48.7
CCOC(=O)C1(C(=O)NCc2ccc(OC)cc2)CC1c1cc(OC)c(OC)c(OC)c1 (trans isomer) |  |  |  |  |  |  | 73.8 |  |  | 
CCOC(=O)C1(C(=O)Nc2cccc([N+](=O)[O-])c2)CC1c1cc(OC)c(OC)c(OC)c1 (stereo in doubt; cis) |  |  | 76.4 |  | > 100 | > 100 |  |  | 59.4 | > 100
COc1cc([C@@H]2C[C@@]2(CO)C(=O)Nc2ccccc2Cl)cc(OC)c1OC | 10.7 |  | 11.4 |  | 18.4 |  |  |  | 13.3 | 24.5
COc1cc([C@H]2C[C@@]2(CO)C(=O)Nc2ccccc2)cc(OC)c1OC | > 100 |  | > 100 |  | > 100 |  |  |  | > 100 | > 100

SMILES | IC50 (SW480; Homo sapiens, SW480, 48 h) [µM] | IC50 (HeLa; hela) [µM] | IC50 (A549; Homo sapiens, A549, 48 h) [µM] | IC50 ([1]; qgy) [µM] | IC50 (K562; Homo sapiens, K562, 48 h) [µM] | IC50 (SW480; sw480) [µM] | IC50 (A549; a549) [µM] | IC50 (K562; k562) [µM] | IC50 (HeLa; Homo sapiens, HeLa, 48 h) [µM] | IC50 ([1]; Homo sapiens, QGY, 48 h) [µM]
CCOC(=O)C1(C(=O)Nc2cccc(Cl)c2)CC1c1cc(OC)c(OC)c(OC)c1 (stereo in doubt; trans) |  | > 100 |  | > 100 |  | 28.7 | 45.2 | > 100 |  | 
CCOC(=O)C1(C(=O)NCc2ccccc2)CC1c1cc(OC)c(OC)c(OC)c1 (cis isomer) | 89.6 |  | 79.5 |  | > 100 |  |  |  | 46.5 | > 100
CCOC(=O)C1(C(=O)NCc2ccc(C)cc2)CC1c1cc(OC)c(OC)c(OC)c1 (trans isomer) |  | 25.6 |  | 37.9 |  | > 100 | 21.4 |  |  | 
CCOC(=O)[C@]1(C(=O)Nc2ccccc2)C[C@@H]1c1cc(OC)c(OC)c(OC)c1 | 31.7 |  | 21.3 |  | > 100 |  |  |  | > 100 | 38.1
CCOC(=O)[C@@]1(C(=O)Nc2ccccc2Cl)C[C@@H]1c1cc(OC)c(OC)c(OC)c1 | 46.7 |  | 29 |  | 49.4 |  |  |  | > 100 | > 100
CCOC(=O)[C@@]1(C(=O)NCc2ccc(C)cc2)C[C@@H]1c1cc(OC)c(OC)c(OC)c1 | > 100 |  | > 100 |  | > 100 |  |  |  | > 100 | > 100
CCOC(=O)C1(C(=O)Nc2ccccc2Cl)CC1c1cc(OC)c(OC)c(OC)c1 (stereo in doubt; cis) |  | 22.1 | 18 |  |  | 27.2 |  | 41.4 |  | 36.1
CCOC(=O)C1(C(=O)Nc2ccccc2[N+](=O)[O-])CC1c1cc(OC)c(OC)c(OC)c1 (trans isomer) |  | 35.1 |  | > 100 |  | 31.8 | 30.9 | > 100 |  | 
COc1cc([C@@H]2C[C@@]2(CO)C(=O)Nc2ccccc2)cc(OC)c1OC | 76.8 |  | 43.2 |  | > 100 |  |  |  | 86.4 | 36.7
CCOC(=O)C1(C(=O)NCCc2ccccc2F)CC1c1cc(OC)c(OC)c(OC)c1 (trans isomer) |  | > 100 |  | 46.8 |  | 16.9 | 31.1 | 79.1 |  | 
CCOC(=O)C1(C(=O)NCCc2ccc(F)cc2)CC1c1cc(OC)c(OC)c(OC)c1 (trans isomer) |  | 35 |  |  |  | 40.3 | > 100 |  |  | 
COc1cc([C@H]2C[C@]2(CO)C(=O)Nc2ccccc2)cc(OC)c1OC | > 100 |  | > 100 |  | > 100 |  |  |  | > 100 | > 100
CCOC(=O)C1(C(=O)NCCc2ccc(F)cc2)CC1c1cc(OC)c(OC)c(OC)c1 (cis isomer) | 75.1 |  |  |  | > 100 |  | 49.3 |  | 58.1 | > 100
COc1cc([C@H]2C[C@]2(CO)C(=O)Nc2ccccc2Cl)cc(OC)c1OC | 40.2 |  | 36.7 |  | > 100 |  |  |  | 45.5 | 40.7
CCOC(=O)C1(C(=O)Nc2ccccc2)CC1c1cc(OC)c(OC)c(OC)c1 (trans isomer) |  |  |  | > 100 |  | > 100 | 48.6 |  |  | 
CCOC(=O)C1(C(=O)Nc2ccc(OC)cc2)CC1c1cc(OC)c(OC)c(OC)c1 (stereo in doubt) |  | > 100 |  | > 100 |  | > 100 | > 100 |  |  | 
CCOC(=O)C1(C(=O)Nc2cccc([N+](=O)[O-])c2)CC1c1cc(OC)c(OC)c(OC)c1 (stereo in doubt; trans) |  | > 100 |  |  |  | 49.5 | 80.3 |  |  | 
